Experimental data reported in ChEMBL document CHEMBL1629614, “Inhibition of methionyl-tRNA synthetase by REP8839 and effects of resistance mutations on enzyme activity” (Antimicrob Agents Chemother, 2009).
Converted amounts (≈) assume the structure as drawn.

Columns and labels:
[1] = test system: Staphylococcus aureus; assay: Antimicrobial activity against Staphylococcus aureus expressing MetRS I57N V242F mutant; format: functional
[2] = test system: Haemophilus influenzae; assay: Antimicrobial activity against Haemophilus influenzae expressing MetRS gene; format: functional
[3] = molecular target: Methionine--tRNA ligase (Staphylococcus aureus subsp. aureus MW2, UniProt Q8NY00, I57N); assay: Inhibition of Staphylococcus aureus MetRS I57N mutant
Procedure, shortened: (§1)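 Purified recombinant S. aureus MetRS (mutant, expressed in E. coli) was tested by ATP:PPi exchange with [32P]PPi, using 125 mM methionine and 100 μM ATP so that the IC50 sits above enzyme concentration. Inhibitor was in DMSO (8% final), over 1 μM to 0.05 nM. A sigmoidal fit gave the IC50, and Ki = IC50/[(1+[Met]/KmMet)(1+KmATP/[ATP])], with KmMet taken at that ATP level.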

[4] = molecular target: Methionine--tRNA ligase (Staphylococcus aureus subsp. aureus MW2, UniProt Q8NY00, A247E/I57N); assay: Inhibition of Staphylococcus aureus MetRS I57N A247E mutant
[5] = test system: Staphylococcus aureus; assay: Antimicrobial activity against Staphylococcus aureus expressing MetRS G54A A64P mutant; format: functional
[6] = molecular target: Methionine--tRNA ligase (Staphylococcus aureus subsp. aureus MW2, UniProt Q8NY00, G54S/I57N); assay: Inhibition of Staphylococcus aureus MetRS I57N G54S mutant
[7] = molecular target: Methionine--tRNA ligase (Staphylococcus aureus subsp. aureus MW2, UniProt Q8NY00, A247E); assay: Inhibition of Staphylococcus aureus MetRS A247E mutant; procedure, shortened: as §1
[8] = Cytotoxicity against rat H42E cells by MTT assay; format: cell-based
[9] = Inhibition of human mitochondrial MetRS
Procedure, shortened: (§2)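 tRNA aminoacylation with scintillation proximity detection. Purified MetRS in 40 mM Tris-HCl pH 8.0, 10 mM Mg acetate, 2.5 mM ATP, 80 mM KCl, 2.5 mM DTT, BSA, [3H]methionine (7 μM Met), 1 μg/ml crude E. coli tRNA. Human enzymes had 0.2–0.6 mM spermine, and substrate, Mg and enzyme levels were optimized per ortholog. Inhibitor was a DMSO serial dilution, 1 μM to 0.05 nM (final), 8% DMSO final, 30 min at room temperature. Reactions were EDTA-stopped, and charged tRNA was captured on polylysine YSi beads at pH 2.0. IC50 came from a four-parameter logistic fit versus DMSO control.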

[10] = test system: Staphylococcus aureus; assay: Antimicrobial activity against Staphylococcus aureus expressing MetRS I57N mutant; format: functional
[11] = test system: Staphylococcus aureus; assay: Antimicrobial activity against Staphylococcus aureus expressing MetRS G54S mutant; format: functional
[12] = molecular target: T1, Methionine--tRNA ligase (Haemophilus influenzae (strain ATCC 51907 / DSM 11121 / KW20 / Rd), UniProt P43828); assay: Inhibition of Haemophilus influenzae MetRS; procedure, shortened: as §2
T1 sequence (P43828 whole entry): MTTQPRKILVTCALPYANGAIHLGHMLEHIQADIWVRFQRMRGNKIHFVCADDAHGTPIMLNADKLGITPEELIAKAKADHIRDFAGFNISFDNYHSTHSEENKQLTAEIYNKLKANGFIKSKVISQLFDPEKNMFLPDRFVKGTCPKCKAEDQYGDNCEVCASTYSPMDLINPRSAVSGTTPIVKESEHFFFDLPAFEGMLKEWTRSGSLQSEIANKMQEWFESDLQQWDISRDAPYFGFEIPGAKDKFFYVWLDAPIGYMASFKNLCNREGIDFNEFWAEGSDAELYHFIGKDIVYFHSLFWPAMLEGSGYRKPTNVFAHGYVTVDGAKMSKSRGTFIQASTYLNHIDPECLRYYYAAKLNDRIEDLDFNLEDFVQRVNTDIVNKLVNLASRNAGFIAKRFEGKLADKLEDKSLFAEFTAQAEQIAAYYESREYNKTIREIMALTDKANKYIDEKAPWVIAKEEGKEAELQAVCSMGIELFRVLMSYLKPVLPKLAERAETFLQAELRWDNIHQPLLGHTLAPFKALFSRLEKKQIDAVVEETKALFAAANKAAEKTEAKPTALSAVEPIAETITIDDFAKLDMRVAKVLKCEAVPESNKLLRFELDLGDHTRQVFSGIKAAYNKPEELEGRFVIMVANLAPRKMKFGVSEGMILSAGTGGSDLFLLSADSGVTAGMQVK

[13] = Inhibition of Staphylococcus aureus MetRS; procedure, shortened: as §2
[14] = test system: Streptococcus pneumoniae; assay: Antimicrobial activity against Streptococcus pneumoniae expressing MetRS1 gene; format: functional
[15] = molecular target: Methionine--tRNA ligase (Staphylococcus aureus subsp. aureus MW2, UniProt Q8NY00, L213W); assay: Inhibition of Staphylococcus aureus MetRS L213W mutant; procedure, shortened: as §1
[16] = test system: Escherichia coli; assay: Antimicrobial activity against Escherichia coli expressing MetRS gene; format: functional
[17] = test system: Staphylococcus aureus; assay: Antimicrobial activity against Staphylococcus aureus expressing MetRS V108M mutant; format: functional
[18] = test system: Staphylococcus aureus; assay: Antimicrobial activity against Staphylococcus aureus expressing MetRS A247E mutant; format: functional
[19] = molecular target: Methionine--tRNA ligase (Staphylococcus aureus subsp. aureus MW2, UniProt Q8NY00, I57N/V242F); assay: Inhibition of Staphylococcus aureus MetRS I57N V242F mutant
[20] = Inhibition of Streptococcus pneumoniae MetRS1; procedure, shortened: as §2
[21] = molecular target: Methionine--tRNA ligase (Staphylococcus aureus subsp. aureus MW2, UniProt Q8NY00, G223C); assay: Inhibition of Staphylococcus aureus MetRS G223C mutant; procedure, shortened: as §1
[22] = molecular target: Methionine--tRNA ligase (Staphylococcus aureus subsp. aureus MW2, UniProt Q8NY00, I238F/I57N); assay: Inhibition of Staphylococcus aureus MetRS I57N I238F mutant
[23] = Inhibition of Streptococcus pneumoniae MetRS2; procedure, shortened: as §2
[24] = Inhibition of Escherichia coli MetRS; procedure, shortened: as §2
[25] = test system: Staphylococcus aureus; assay: Antimicrobial activity against Staphylococcus aureus expressing MetRS I57N I238F mutant; format: functional
[26] = molecular target: Methionine--tRNA ligase (Staphylococcus aureus subsp. aureus MW2, UniProt Q8NY00, G54S); assay: Inhibition of Staphylococcus aureus MetRS G54S mutant
[27] = test system: Staphylococcus aureus; assay: Antimicrobial activity against Staphylococcus aureus expressing MetRS I57N G54S mutant; format: functional
[28] = molecular target: Methionine--tRNA ligase (Staphylococcus aureus subsp. aureus MW2, UniProt Q8NY00, V108M); assay: Inhibition of Staphylococcus aureus MetRS V108M mutant; procedure, shortened: as §1
[29] = test system: Staphylococcus aureus; assay: Antimicrobial activity against Staphylococcus aureus expressing MetRS I57N A247E mutant; format: functional
[30] = test system: Streptococcus pneumoniae; assay: Antimicrobial activity against Streptococcus pneumoniae expressing MetRS2 gene; format: functional
[31] = molecular target: Methionine--tRNA ligase (Staphylococcus aureus subsp. aureus MW2, UniProt Q8NY00, A64P/G54A); assay: Inhibition of Staphylococcus aureus MetRS G54A A64P mutant
[32] = test system: Staphylococcus aureus; assay: Antimicrobial activity against Staphylococcus aureus expressing MetRS G223C mutant; format: functional
[33] = test system: A549; assay: Cytotoxicity against human A549 cells by MTT assay; format: cell-based
[34] = test system: Staphylococcus aureus; assay: Antimicrobial activity against Staphylococcus aureus expressing MetRS L213W mutant; format: functional
[35] = test system: Staphylococcus aureus; assay: Antimicrobial activity against Staphylococcus aureus expressing MetRS gene; format: functional
[36] = Inhibition of human cytoplasmic MetRS; procedure, shortened: as §2

SMILES: C=C(F)c1sc(CNCCCNc2cc(=O)c3ccccc3[nH]2)c(C)c1Br [BEDEROCIN]
- MIC [1]: 32 µg/mL (≈ 71.1 µM)
- MIC [2]: > 64 µg/mL
- Ki [3]: 0.08 nM
- Ki [4]: 60 nM
- MIC [5]: 32 µg/mL (≈ 71.1 µM)
- Ki [6]: 900 nM
- Ki [7]: 0.06 nM
- IC50 [8]: > 20000 nM
- Ki [9]: 23 nM
- MIC [10]: 8 µg/mL (≈ 17.8 µM)
- MIC [11]: 16 µg/mL (≈ 35.5 µM)
- Ki [12]: 225 nM
- Ki [13]: 0.01 nM
- MIC [14]: 0.12 µg/mL (≈ 0.266 µM)
- Ki [15]: 0.04 nM
- MIC [16]: 16 µg/mL (≈ 35.5 µM)
- MIC [17]: 8 µg/mL (≈ 17.8 µM)
- MIC [18]: 4 µg/mL (≈ 8.88 µM)
- Ki [19]: 15 nM
- Ki [20]: 0.055 nM
- Ki [21]: 0.51 nM
- Ki [22]: 350 nM
- Ki [23]: > 5000 nM
- Ki [24]: 10 nM
- MIC [25]: 32 µg/mL (≈ 71.1 µM)
- Ki [26]: 85 nM
- MIC [27]: 32 µg/mL (≈ 71.1 µM)
- Ki [28]: 0.11 nM
- MIC [29]: 32 µg/mL (≈ 71.1 µM)
- MIC [30]: 32 µg/mL (≈ 71.1 µM)
- Ki [31]: 1900 nM
- MIC [32]: 8 µg/mL (≈ 17.8 µM)
- IC50 [33]: > 20000 nM
- MIC [34]: 2 µg/mL (≈ 4.44 µM)
- MIC [35]: 0.12 µg/mL (≈ 0.266 µM)
- Ki [36]: > 20000 nM
